Measurements as given in ChEMBL document CHEMBL1799995, “17(R),18(S)-epoxyeicosatetraenoic acid, a potent eicosapentaenoic acid (EPA) derived regulator of cardiomyocyte contraction: structure-activity relationships and stable analogues” (J Med Chem, 2011).
Activity calls are given as the source filed them. No cut-off for these calls is given here.

Tests used:
[1] = Negative chronotropic activity in neonatal Wistar rat Cardiomyocytes assessed as change in heart beating at 30 nM and at 37 degC after 5 mins; assay type: functional, Cardiac muscle cell
Procedure, shortened: (§1)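 NRCMs from 1–2-day-old Wistar rats were cultured as monolayers in Halle SM 20-I medium with 10% heat-inactivated FCS and 2 μM fluorodeoxyuridine. Spontaneously beating clusters formed after 5–7 days (120–150 beats/min at 37 °C, inverted microscope). Compounds came from 1000-fold ethanol stocks and were tested at 30 nM final. Beating rates of 6–8 clusters were counted before and 5 min after addition. The change in beats/min is given as mean ± SE, n = 18–40 clusters from ≥3 independent cultures.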

Liver [2] = experiment: Metabolic stability in rat liver homogenates assessed as formation of vic-diol 4 by LC-MS analysis; assay type: ADME, tissue-based; conditions: tissue homogenate
Liver [3] = experiment: Metabolic stability in rat liver homogenates assessed as epoxidation of compound by LC-MS analysis; assay type: ADME, tissue-based; conditions: tissue homogenate
Liver [4] = experiment: Metabolic stability in rat liver homogenates assessed as hydroxylation of compound by LC-MS analysis; assay type: ADME, tissue-based; conditions: tissue homogenate
Procedure, shortened: (§2)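 Compounds were incubated with rat liver homogenate plus NADPH for 30 min at 37 °C. Parent compound and hydroxy-metabolites were analysed by LC/MS.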

[5] = Metabolic stability in rat liver homogenates after 30 mins by LC-MS analysis; assay type: ADME, tissue-based; procedure, shortened: as §2
[6] = Negative chronotropic activity in neonatal Wistar rat Cardiomyocytes assessed as change in heart beating after 5 mins at 37 degC; assay type: functional, cell-based; conditions: cardiac muscle cell; procedure, shortened: as §1
Cardiac muscle cell [7] = experiment: Negative chronotropic activity in neonatal Wistar rat Cardiomyocytes assessed as change in heart beating at > 5 nM after 5 mins at 37 degC; assay type: functional, cell-based
Cardiac muscle cell [8] = experiment: Inhibition of (Z)-16-(3-ethyloxiran-2-yl)hexadec-11-enoic acid -induced negative chronotropic activity in neonatal Wistar rat Cardiomyocytes at 30 nM after 5 mins; assay type: functional, cell-based
Procedure, shortened: (§3)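 NRCMs from 1–2-day-old Wistar rats were cultured as monolayers in Halle SM 20-I medium with 10% heat-inactivated FCS and 2 μM fluorodeoxyuridine. Spontaneously beating clusters formed after 5–7 days (120–150 beats/min). Cells were preincubated with the test antagonist (30 nM final) for 5 min at 37 °C, then the agonist was added (30 nM final). Beating was counted under an inverted microscope.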

[9] = Inhibition of EPA-induced negative chronotropic activity in neonatal Wistar rat Cardiomyocytes at 30 nM after 5 mins; assay type: functional, Cardiac muscle cell; parameters: scale not given: the % may be the effect or the level left
[10] = Inhibition of (5Z,8Z,11Z,14Z)-16-(3-ethyloxiran-2-yl)hexadeca-5,8,11,14-tetraenoic acid-induced negative chronotropic activity in neonatal Wistar rat Cardiomyocytes at 30 nM after 5 mins; assay type: functional, Cardiac muscle cell; parameters: scale not given: the % may be the effect or the level left; procedure, shortened: as §3
[11] = Inhibition of (5Z,11Z)-16-(3-ethyloxiran-2-yl)hexadeca-5,11-dienoic acid-induced negative chronotropic activity in neonatal Wistar rat Cardiomyocytes at 30 nM after 5 mins; assay type: functional, Cardiac muscle cell; parameters: scale not given: the % may be the effect or the level left; procedure, shortened: as §3
[12] = Inhibition of (Z)-16-(2-(methylamino)-2-oxoacetamido)hexadec-11-enoic acid-induced negative chronotropic activity in neonatal Wistar rat Cardiomyocytes at 30 nM after 5 mins; assay type: functional, Cardiac muscle cell; parameters: scale not given: the % may be the effect or the level left; procedure, shortened: as §3
[13] = target: T1, Bifunctional epoxide hydrolase 2 (Homo sapiens) (UniProt P34913); conditions: 1 to 5 uM
T1 sequence (whole entry): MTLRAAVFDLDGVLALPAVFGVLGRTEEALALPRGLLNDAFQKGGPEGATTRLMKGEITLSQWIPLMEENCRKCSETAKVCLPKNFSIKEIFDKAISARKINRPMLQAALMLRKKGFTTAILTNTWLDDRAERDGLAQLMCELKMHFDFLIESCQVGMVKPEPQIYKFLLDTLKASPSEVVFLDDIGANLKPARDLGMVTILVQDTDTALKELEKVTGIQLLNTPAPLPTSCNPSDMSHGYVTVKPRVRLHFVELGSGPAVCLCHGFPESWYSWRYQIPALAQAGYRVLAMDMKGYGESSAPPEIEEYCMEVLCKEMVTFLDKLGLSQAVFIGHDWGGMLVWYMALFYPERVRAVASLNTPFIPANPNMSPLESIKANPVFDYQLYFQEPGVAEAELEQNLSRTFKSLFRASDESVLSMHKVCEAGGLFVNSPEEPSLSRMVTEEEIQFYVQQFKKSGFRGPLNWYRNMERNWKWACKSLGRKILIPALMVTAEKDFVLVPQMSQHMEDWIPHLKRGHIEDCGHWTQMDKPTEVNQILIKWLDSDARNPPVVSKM

[14] = target: T1, Bifunctional epoxide hydrolase 2 (Homo sapiens); experiment: Inhibition of soluble epoxide hydrolase at 5 uM
Liver [15] = experiment: Metabolic stability in rat liver homogenates assessed as formation of regioisomeric hydroxy metabolite after 30 mins by LC-MS analysis; assay type: ADME, tissue-based; conditions: tissue homogenate, 0.5 h; procedure, shortened: as §2
[16] = Metabolic stability in rat liver homogenates assessed as compound remaining after 30 mins by LC-MS analysis; assay type: ADME, tissue-based; procedure, shortened: as §2

SMILES	Activity [1] [bpm]	also measured
CNC(=O)C(=O)NCCCCC#CCCCCCCCCCC(=O)O	-2.6	
CCC1OC1CCCCCCCCCCCCCCCC(=O)O (stereo not given)	0.8	
CC[C@H]1O[C@H]1C/C=C\CCCCCCCCCCCCC(=O)O	0.7	
CCC1OC1C/C=C\C/C=C\C/C=C\C/C=C\CCCC(=O)O (stereo not given)	-22.5	Stability (Liver [2]): Unstable; Stability (Liver [3]): Unstable; Stability (Liver [4]): Unstable; remaining at 0.5 h [5]: 20%
CCC1OC1C/C=C\CCCCCCC/C=C\CCCC(=O)O (stereo not given)	0	
CC[C@@H]1O[C@@H]1C/C=C\C/C=C\C/C=C\C/C=C\CCCC(=O)O	-21.3	EC50 [6]: 1 nM; Activity (Cardiac muscle cell [7]): Active
CCCC(=O)NCCCC/C=C\CCCCCCCCCC(=O)O	-1.6	
CCC1OC1C/C=C\CCCCCCCCCCCCC(=O)O (stereo not given)	-1.2	Activity (Cardiac muscle cell [8]): Active
CCC1OC1CCCC/C=C\CCCC/C=C\CCCC(=O)O (stereo not given)	-19.8	
O=C(O)CCCCCCCCC/C=C\CCCC[C@H]1O[C@H]1CCO	-4.8	
CCCCNC(=O)CCC/C=C\CCCCCCCCCC(=O)O	-22.4	
CCC1OC1C/C=C\CCCC/C=C\CCCCCCC(=O)O (stereo not given)	-2.7	Activity (Cardiac muscle cell [8]): Active; Activity [9]: 90%; Activity [10]: 90%; Activity [11]: 90%; Activity [12]: 90%
CC[C@@H]1O[C@@H]1CCCC/C=C\CCCCCCCCCC(=O)O	-20.3	
CCCC(=O)NC/C=C\CCCCCCCCCCCCC(=O)O	12.8	
CC[C@H]1O[C@H]1C/C=C\C/C=C\C/C=C\C/C=C\CCCC(=O)O	1.3	
CCC1OC1CCCCCCCCCC/C=C\CCCC(=O)O (stereo not given)	-0.6	
CCCC(=O)N(CCCC/C=C\CCCCCCCCCC(=O)O)C(C)C	0.2	
CCNC(=O)NC/C=C\CCCCCCCCCCCCC(=O)O	17.8	
CCC1OC1CCCCCCC/C=C\CCCCCCC(=O)O (stereo not given)	-0.6	
CC[C@H]1O[C@H]1CCCC/C=C\CCCCCCCCCC(=O)O	3.3	
CCC(O)C(O)C/C=C\C/C=C\C/C=C\C/C=C\CCCC(=O)O (stereo not given)	0	
CCNC(=O)NCCCC/C=C\CCCCCCCCCC(=O)O	-27	Activity (Cardiac muscle cell [7]): Active; inhibition [13]: Dose-dependent effect
O=C(O)CCCCCCCCC/C=C\CCCC[C@@H]1O[C@@H]1CCO	-1.4	
CCN(C)C(=O)N(C)CCCC/C=C\CCCCCCCCCC(=O)O	-5.8	
CNC(=O)C(=O)NCCCC/C=C/CCCCCCCCCC(=O)O	-4.7	Activity (Cardiac muscle cell [7]): inactive
CCCNC(=O)CCCC/C=C\CCCCCCCCCC(=O)O	-4.7	
CCC1OC1CCCC/C=C\CCCCCCCCCC(=O)O (stereo not given)	-18.3	
CNC(=O)C(=O)NC/C=C\CCCCCCCCCCCCC(=O)O	-1.3	inhibition [14]: inactive
CNC(=O)C(=O)NCCCC/C=C\CCCCCCCCCC(=O)O	-33.7	Activity (Cardiac muscle cell [7]): Active; Stability (Liver [15]): Stable; inhibition [14]: inactive; remaining at 0.5 h [16]: > 85%
CC[C@@H]1O[C@@H]1C/C=C\CCCCCCCCCCCCC(=O)O	-21.1	
